# ChEMBL document CHEMBL3739414, “Synthesis and biological evaluation of methylated scutellarein analogs based on metabolic mechanism of scutellarin in vivo” (Eur J Med Chem, 2015)
# What was measured:
# [1] = N-octanol/0.1 M HCl partition coefficient, log P of the compound after 5 hrs by spectrophotometric analysis; format: physicochemical
# Outline: (§1)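 Shake-flask method. Stock (10 µg/ml) diluted into buffer (0.1 mol/L HCl, 0.15 mol/L NaCl or 0.15 mol/L NaHCO3) and mixed with an equal volume of mutually saturated n-octanol, protected from light. Vortexed 3 min, then shaken 5 h at 25 °C. Both phases read at 334 nm; logP = log([C]octanol/[C]aqueous).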
# [2] = Antioxidant activity in rat PC12 cells assessed as inhibition of H2O2-induced cytotoxicity at 25 uM after 4 hrs by MTT assay; format: functional; details: PC-12, 4 h
# Outline: (§2)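 PC12 cells seeded at 5×10^4 cells/ml and cultured 24 h at 37 °C, 5% CO2. The model group got 400 µM H2O2 for 1 h before drug at 25 or 50 µM; the control group got serum-free DMEM. Five wells per group. MTT 4 h at 37 °C, formazan dissolved in DMSO, absorbance read at 517 nm; inhibiting rate of H2O2 cytotoxicity calculated from absorbance.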
# [3] = Aqueous solubility of the compound in water after 1 hr by UV-vis spectrophotometer analysis; format: physicochemical
# Outline: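 Standard curves from methanol solutions at 0.1–10 µg/ml, UV read at 334 nm. Compound (150 µg) dissolved in 10 ml water by ultrasound for 1 h at room temperature, left 30 min, centrifuged. Supernatant measured by UV scan and solubility read from the standard curve.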
# [4] = N-octanol/0.15 M NaHCO3 partition coefficient, log P of the compound after 5 hrs by spectrophotometric analysis; format: physicochemical; outline: as §1
# [5] = Antioxidant activity in rat PC12 cells assessed as inhibition of H2O2-induced cytotoxicity at 50 uM after 4 hrs by MTT assay; format: functional; details: PC-12, 4 h; outline: as §2
# Plasma [6] = assay: Antithrombotic activity in New Zealand white rabbit platelet-poor plasma assessed as reduction of fibrinogen at 100 uM after 3 mins (reference value: 7.02+/- 0.16 g/L)
# Plasma [7] = assay: Antithrombotic activity in New Zealand white rabbit platelet-poor plasma assessed as increase of thrombin time at 100 uM after 3 mins (reference value: 20.25 +/- 1.02 seconds); format: functional, Oryctolagus cuniculus
# Outline: (§3)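 Citrated blood (3.8% citrate, 1:9) spun 3000 rpm for 10 min to give platelet-poor plasma. Compounds dissolved in 80% ethanol at 100 μM. Kit assays run on a coagulometer at 37 °C with 3 min incubations. TT: plasma, then thrombin plus sample. PT: plasma, then thromboplastin plus sample. APTT: sample, plasma and activator. FIB: plasma, FIB reagent and sample. Mean ± S.D., n = 4.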
# Plasma [8] = assay: Antithrombotic activity in New Zealand white rabbit platelet-poor plasma assessed as increase of prothrombin time at 100 uM after 3 mins (reference value: 4.99 +/- 0.18 seconds); format: functional, Oryctolagus cuniculus; outline: as §3
# Plasma [9] = assay: Antithrombotic activity in New Zealand white rabbit platelet-poor plasma assessed as increase of activated partial thromboplastin time at 100 uM after 3 mins (reference value: 30.58 +/- 1.55 seconds); format: functional, Oryctolagus cuniculus; outline: as §3
# [10] = N-octanol/0.15 M NaCl partition coefficient, log P of the compound after 5 hrs by spectrophotometric analysis; format: physicochemical; outline: as §1
# [11] = Antioxidant activity assessed as DPPH radical scavenging activity after 30 mins; format: physicochemical
# Outline: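 Sample in DMSO at 5–500 μM mixed 1:1 with 0.2 mM DPPH in ethanol; DMSO control. Reaction 30 min at 25 °C, absorbance at 517 nm. Scavenging % = [1 − (A1 − A2)/A0] × 100, with a no-DPPH sample blank. IC50 = concentration giving 50% loss of DPPH radical.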
Compound,logP at 5 h [1],inhibition at 25 µM [2] [%],solubility at 1 h [3] [µg/mL],logP at 5 h [4],inhibition at 50 µM [5] [%],Activity (Plasma [6]) [g/L],TT (Plasma [7]) [s],PT (Plasma [8]) [s],APTT (Plasma [9]) [s],logP at 5 h [10],IC50 [11] [µM]
COc1ccc(-c2cc(=O)c3c(O)c(O)c(O)cc3o2)cc1,1.65,63.3,6.31,0.785,89.4,5.67,24.98,6.4,31.53,1.41,25.3
COc1cc2oc(-c3ccc(O)cc3)cc(=O)c2c(O)c1O,1.59,56.2,4.56,1.03,82.3,5.74,25.48,6.55,34.49,1.54,30.2
O=C(O)[C@H]1O[C@@H](Oc2cc3oc(-c4ccc(O)cc4)cc(=O)c3c(O)c2O)[C@H](O)[C@@H](O)[C@@H]1O [SCUTELLARIN],0.592,53.1,–,-0.0513,79.2,6.13,23.08,6.28,34.18,0.365,27.9
COc1ccc(-c2cc(=O)c3c(O)c(OC)c(OC)cc3o2)cc1 [SALVIGENIN],2.64,11.1,0.31,2.27,20.4,5.96,29.03,6.75,36,2.55,463
COc1ccc(-c2cc(=O)c3c(O)c(O)c(OC)cc3o2)cc1 [LADANEIN],1.94,48.2,3.2,1.4,74.3,5.94,23.33,6.93,38.28,1.79,159
COc1c(O)c(O)cc2oc(-c3ccc(O)cc3)cc(=O)c12,1.55,54.4,5.72,0.892,81.4,5.58,22.6,6.65,30.53,1.47,28.9
COc1c(O)cc2oc(-c3ccc(O)cc3)cc(=O)c2c1O [HISPIDULIN],1.77,62.4,4.27,1.02,88,5.38,25.96,6.25,33.1,1.68,23.7
O=c1cc(-c2ccc(O)cc2)oc2cc(O)c(O)c(O)c12 [SCUTELLAREIN],0.892,64.6,–,0.48,91.2,6.84,24.4,5.93,36.65,0.772,22.6
COc1ccc(-c2cc(=O)c3c(O)c(OC)c(O)cc3o2)cc1 [PECTOLINARIGENIN],2.14,44.2,1.36,1.86,68.1,5.92,27.45,6.53,30.48,2.09,170
COc1cc2oc(-c3ccc(O)cc3)cc(=O)c2c(O)c1OC [CIRSIMARITIN],2.19,52.2,1.53,1.81,76.1,5.65,25.1,6.95,39.42,2.14,190
